ChEMBL document CHEMBL1221386, “Synthesis and pharmacological evaluation of 3-aryl-3-azolylpropan-1-amines as selective triple serotonin/norepinephrine/dopamine reuptake inhibitors” (Bioorg Med Chem Lett, 2010)

Experiments:
[1] = molecular target: T1, Sodium-dependent dopamine transporter (Homo sapiens, UniProt Q01959); assay: Inhibition of dopamine reuptake at human dopamine transporter expressed in CHO cells at 100 nM
[2] = molecular target: Sodium-dependent serotonin transporter (Rattus norvegicus) (UniProt P31652); assay: Displacement of [3H]paroxetine from SERT in rat cerebral cortex at 100 nM
[3] = molecular target: T2, Sodium-dependent serotonin transporter (Homo sapiens, UniProt P31645); assay: Inhibition of serotonin reuptake at human SERT expressed in HEK293 cells at 100 nM
Target sequence in this assay (P31645 whole entry, looked up): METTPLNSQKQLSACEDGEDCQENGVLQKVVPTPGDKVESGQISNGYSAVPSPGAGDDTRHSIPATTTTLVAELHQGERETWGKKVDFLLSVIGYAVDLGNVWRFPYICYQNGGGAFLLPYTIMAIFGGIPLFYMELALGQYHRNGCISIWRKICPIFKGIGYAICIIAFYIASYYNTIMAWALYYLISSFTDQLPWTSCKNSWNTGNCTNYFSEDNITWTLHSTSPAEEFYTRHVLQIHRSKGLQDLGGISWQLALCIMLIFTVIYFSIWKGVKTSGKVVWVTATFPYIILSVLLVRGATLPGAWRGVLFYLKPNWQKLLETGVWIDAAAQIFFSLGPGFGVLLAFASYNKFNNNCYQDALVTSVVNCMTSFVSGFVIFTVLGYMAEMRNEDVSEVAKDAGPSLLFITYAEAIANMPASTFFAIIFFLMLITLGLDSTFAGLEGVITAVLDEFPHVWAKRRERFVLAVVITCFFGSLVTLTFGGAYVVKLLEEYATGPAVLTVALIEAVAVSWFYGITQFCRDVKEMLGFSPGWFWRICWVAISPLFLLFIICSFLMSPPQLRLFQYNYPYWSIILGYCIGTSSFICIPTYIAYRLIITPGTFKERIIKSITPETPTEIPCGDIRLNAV

[4] = molecular target: T3, Sodium-dependent noradrenaline transporter (Homo sapiens, UniProt P23975); assay: Inhibition of norepinephrine reuptake at human NET expressed in MDCK cells at 100 nM
[5] = molecular target: T3, Sodium-dependent noradrenaline transporter; assay: Inhibition of norepinephrine reuptake at human NET expressed in MDCK cells; type: cell-based
[6] = test system: Mus musculus; assay: Antidepressant activity in mouse assessed as reduction of mobility time by forced swimming test at 30 mg/kg, ip; parameters: scale not given: the % may be the effect or the level left; settings: route intraperitoneal
[7] = molecular target: T2, Sodium-dependent serotonin transporter; assay: Inhibition of serotonin reuptake at human SERT expressed in HEK293 cells; type: cell-based
Target sequence in this assay (P31645 whole entry): as the sequence (P31645 whole entry, looked up) above

[8] = molecular target: T1, Sodium-dependent dopamine transporter; assay: Inhibition of dopamine reuptake at human dopamine transporter expressed in CHO cells; type: cell-based
Method in brief: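 CHO-K1 cells stably expressing human DAT, assayed for [3H]DA uptake in duplicate. Nomifensine served as standard. IC50 determined.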

[9] = Half life in human liver microsomes; type: ADME, Microsome
Method in brief: (§1)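 Metabolic stability in human or rat liver microsomes. Half-lives measurable up to 60 min.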

[10] = molecular target: Sodium-dependent serotonin transporter (Rattus norvegicus) (UniProt P31652); assay: Displacement of [3H]paroxetine from SERT in rat cerebral cortex at 1 uM; type: tissue-based
Method in brief: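 Competition binding against 2 nM [3H]paroxetine on freshly prepared rat frontal cortex membranes, homogenized and centrifuged twice at 20,000g, then resuspended in incubation buffer. Tris–HCl pH 7.4 buffer with NaCl and 5 mM KCl. Incubation 2 h at 25 °C, run in triplicate. Nonspecific binding defined with citalopram. Read-out is percent inhibition at 1 µM.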

[11] = Half life in rat liver microsomes; type: ADME, Microsome
Method in brief: as §1

T3 sequence (P23975 whole entry): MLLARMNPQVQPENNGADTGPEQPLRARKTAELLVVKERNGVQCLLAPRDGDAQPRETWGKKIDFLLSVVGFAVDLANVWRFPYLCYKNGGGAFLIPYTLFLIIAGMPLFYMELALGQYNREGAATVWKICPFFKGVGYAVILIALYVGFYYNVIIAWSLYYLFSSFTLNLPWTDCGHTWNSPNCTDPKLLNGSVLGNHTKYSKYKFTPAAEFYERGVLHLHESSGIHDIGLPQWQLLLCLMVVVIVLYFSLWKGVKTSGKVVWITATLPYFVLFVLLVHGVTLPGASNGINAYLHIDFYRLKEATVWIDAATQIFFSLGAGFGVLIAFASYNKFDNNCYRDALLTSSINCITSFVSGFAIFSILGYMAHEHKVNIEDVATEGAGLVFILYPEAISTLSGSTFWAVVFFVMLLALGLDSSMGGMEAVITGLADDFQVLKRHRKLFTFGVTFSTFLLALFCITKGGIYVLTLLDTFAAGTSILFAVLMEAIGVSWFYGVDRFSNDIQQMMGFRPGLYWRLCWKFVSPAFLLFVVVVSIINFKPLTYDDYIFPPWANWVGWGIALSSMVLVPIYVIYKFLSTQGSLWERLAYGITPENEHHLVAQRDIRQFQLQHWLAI
T1 sequence (Q01959 whole entry): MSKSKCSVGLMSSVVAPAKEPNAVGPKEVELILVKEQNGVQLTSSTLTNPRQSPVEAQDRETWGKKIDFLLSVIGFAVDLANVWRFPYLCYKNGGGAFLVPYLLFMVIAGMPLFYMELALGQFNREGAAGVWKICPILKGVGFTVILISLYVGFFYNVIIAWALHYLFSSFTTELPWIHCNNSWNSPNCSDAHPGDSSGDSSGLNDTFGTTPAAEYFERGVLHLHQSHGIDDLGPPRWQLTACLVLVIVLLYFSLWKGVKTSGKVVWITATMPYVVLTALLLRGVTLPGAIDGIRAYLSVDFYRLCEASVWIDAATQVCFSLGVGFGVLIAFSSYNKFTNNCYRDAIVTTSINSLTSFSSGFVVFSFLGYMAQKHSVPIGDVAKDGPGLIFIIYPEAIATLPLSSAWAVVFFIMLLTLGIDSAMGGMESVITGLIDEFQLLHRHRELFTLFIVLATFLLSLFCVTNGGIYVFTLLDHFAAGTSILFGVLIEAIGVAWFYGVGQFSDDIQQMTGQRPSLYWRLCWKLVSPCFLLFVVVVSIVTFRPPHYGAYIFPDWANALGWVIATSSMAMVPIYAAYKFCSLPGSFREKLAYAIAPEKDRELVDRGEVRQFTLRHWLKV
Sequence of Sodium-dependent serotonin transporter (Rattus norvegicus) (P31652 whole entry): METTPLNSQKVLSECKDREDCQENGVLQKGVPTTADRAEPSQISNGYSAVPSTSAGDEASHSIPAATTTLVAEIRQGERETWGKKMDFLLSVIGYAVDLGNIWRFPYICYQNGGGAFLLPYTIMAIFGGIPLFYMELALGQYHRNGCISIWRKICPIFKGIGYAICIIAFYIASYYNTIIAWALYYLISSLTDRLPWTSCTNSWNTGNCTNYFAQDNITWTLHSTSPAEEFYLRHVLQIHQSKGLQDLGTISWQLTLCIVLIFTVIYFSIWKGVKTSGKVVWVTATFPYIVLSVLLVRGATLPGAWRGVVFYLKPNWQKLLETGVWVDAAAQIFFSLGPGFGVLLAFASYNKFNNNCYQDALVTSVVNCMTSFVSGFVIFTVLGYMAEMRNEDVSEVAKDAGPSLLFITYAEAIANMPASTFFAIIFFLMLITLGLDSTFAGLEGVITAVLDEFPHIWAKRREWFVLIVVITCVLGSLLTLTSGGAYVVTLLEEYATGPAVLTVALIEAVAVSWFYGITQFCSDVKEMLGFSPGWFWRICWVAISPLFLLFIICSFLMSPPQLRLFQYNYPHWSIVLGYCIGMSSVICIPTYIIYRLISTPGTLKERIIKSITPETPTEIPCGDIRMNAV

CNCC[C@@H](c1ccc2ccccc2c1)n1nnc(C)n1
inhibition [1]: 7%
inhibition [2]: 60.2%
inhibition [3]: 82%
inhibition [4]: 79%

CNCC[C@H](c1ccc(Cl)c(Cl)c1)n1nnc(C)n1
inhibition [2]: 20%

CNCC[C@H](c1ccc2ccccc2c1)n1nnc(C)n1
inhibition [1]: 3%
inhibition [2]: 34.5%
inhibition [3]: 23%
inhibition [4]: 37%

CN(C)CCC(c1ccc2ccccc2c1)n1ncnn1 (racemic)
IC50 [5]: 264 nM
Activity [6]: 43.2%
inhibition [1]: 20%
IC50 [7]: 138 nM
IC50 [8]: 616 nM
half-life [9]: 50 min
inhibition [3]: 41%
inhibition [10]: 85.1%
half-life [11]: 3 min
inhibition [4]: 30%

CN(C)CCC(c1ccc2cc(F)ccc2c1)n1ncnn1 (racemic)
inhibition [1]: 7%
inhibition [2]: 74.1%
half-life [9]: > 60 min
inhibition [3]: 61%
half-life [11]: 3 min
inhibition [4]: 12%

CNCCC(c1ccc2ccccc2c1)n1ncnn1 (racemic)
IC50 [5]: 13.3 nM
inhibition [1]: 10%
IC50 [7]: 32 nM
IC50 [8]: 1240 nM
half-life [9]: 49 min
inhibition [3]: 78%
inhibition [10]: 90.4%
half-life [11]: 12 min
inhibition [4]: 84%

CNCCC(c1ccc2ccccc2c1)n1nnc(-c2ccccc2)n1 (racemic)
Activity [6]: 5.5%
inhibition [10]: 98.4%

CNCCC(c1ccc2cc(F)ccc2c1)n1ncnn1 (racemic)
inhibition [1]: 6%
inhibition [2]: 80.1%
half-life [9]: > 60 min
inhibition [3]: 59%
half-life [11]: 29 min
inhibition [4]: 25%

CNCCC(c1ccc2cc(F)ccc2c1)n1nnc(C)n1 (racemic)
inhibition [1]: 10%
inhibition [2]: 81.3%
half-life [9]: > 60 min
inhibition [3]: 58%
half-life [11]: 27 min
inhibition [4]: 39%

CN(C)CCC(c1ccc(Cl)c(Cl)c1)n1ncnn1 (racemic)
IC50 [5]: 234 nM
inhibition [1]: 58%
IC50 [7]: 279 nM
IC50 [8]: 78 nM
half-life [9]: 55 min
inhibition [3]: 27%
inhibition [10]: 72%
half-life [11]: 3 min
inhibition [4]: 37%

CNCCC(c1ccc(Cl)c(Cl)c1)n1ncnn1 (racemic)
IC50 [5]: 69 nM
inhibition [1]: 48%
IC50 [7]: 181 nM
IC50 [8]: 116 nM
half-life [9]: > 60 min
inhibition [3]: 35%
inhibition [10]: 86%
half-life [11]: > 60 min
inhibition [4]: 56%

CN(C)CCC(c1ccc(Cl)c(Cl)c1)n1nccn1 (racemic)
inhibition [10]: 69.9%

CN(C)CCC(c1ccc(Cl)cc1)n1ncnn1 (racemic)
inhibition [10]: 32.4%

CN(C)CCC(c1ccc(Cl)cc1Cl)n1ncnn1 (racemic)
inhibition [2]: -0.2%

CN(C)CCC(c1ccc(F)c(F)c1)n1ncnn1 (racemic)
inhibition [10]: 25.3%

CN(C)CCC(c1ccc(OCc2ccccc2)cc1)n1ncnn1 (racemic)
inhibition [2]: 9.5%

CN(C)CCC(c1ccc2cc(Cl)ccc2c1)n1ncnn1 (racemic)
inhibition [1]: 18%
inhibition [3]: 46%
inhibition [10]: 54.3%
inhibition [4]: 32%

CN(C)CCC(c1ccc2ccccc2c1)n1nnc(-c2ccccc2)n1 (racemic)
inhibition [10]: 92.6%

CN(C)CCC(c1cccc(Cl)c1)n1ncnn1 (racemic)
inhibition [2]: -5.6%

CNCCC(c1ccc(Br)cc1)n1ncnn1 (racemic)
inhibition [2]: 10.7%

CNCCC(c1ccc(C(F)(F)F)cc1)n1ncnn1 (racemic)
inhibition [2]: 15.3%

CNCCC(c1ccc(Cl)c(Cl)c1)n1nnc(C)n1 (racemic)
inhibition [10]: 86%
